In brackets after ≈: the same amount, converted by molar mass.
Legend:
Assay type in all cases: functional
Vero [1] = assay: Antiviral activity against herpesvirus vero cells in tissue culture; conditions: Chlorocebus sabaeus, read-out: ID50 (the source's name)
[2] = Antiviral activity against herpesvirus […] cells in tissue culture; conditions: Homo sapiens; read-out: ID50 (the source's name)
Human alphaherpesvirus 2 [3] = assay: Antiviral activity against herpesvirus HSV-2 in G strain in tissue culture in Vero cells; conditions: Human alphaherpesvirus 2, Vero; read-out: ID50 (the source's name)
How it was run: (§1)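 HSV-1 strain BWS or HSV-2 strain G plaque-reduction assay in Vero cells; ID50 reported in µg/mL.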

Human betaherpesvirus 5 [4] = assay: Antiviral activity against herpesvirus HCMV in AD-169 strain in […] cells; conditions: read-out: ID50 (the source's name)
How it was run: (§2)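 HCMV strain AD-169 plaque-reduction assay in MRC-5 cells (human lung fibroblasts); ID50 reported in µg/mL.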

Human alphaherpesvirus 1 [5] = assay: Antiviral activity against herpesvirus HSV-1 in BWS strain in Vero cells; conditions: Human alphaherpesvirus 1, Vero; read-out: ID50 (the source's name); how it was run: as §1
Vero [6] = assay: Antiviral activity against herpesvirus vero cells in tissue culture.; conditions: Chlorocebus sabaeus, read-out: ID50 (the source's name)
Human alphaherpesvirus 1 [7] = assay: Antiviral activity against herpesvirus HSV-1 in BWS strain in tissue culture.; conditions: read-out: ID50 (the source's name); how it was run: as §1
[8] = Antiviral activity against herpesvirus […] cells in tissue culture.; conditions: Homo sapiens; read-out: ID50 (the source's name)
Human betaherpesvirus 5 [9] = assay: Antiviral activity against herpesvirus HCMV in AD-169 strain in tissue culture.; conditions: read-out: ID50 (the source's name); how it was run: as §2
Human alphaherpesvirus 2 [10] = assay: Antiviral activity against herpesvirus HSV-2 in G strain in tissue culture.; conditions: read-out: ID50 (the source's name); how it was run: as §1

Structure (SMILES): Nc1nc(O)c2ncn(CC[C@@H](CO)OCP(=O)(O)O)c2n1
- IC50 (Vero [1]): > 100 µg/mL
- IC50 [2]: 10 µg/mL (≈ 30 µM)
- IC50 (Human alphaherpesvirus 2 [3]): 97 µg/mL (≈ 291 µM)
- IC50 (Human betaherpesvirus 5 [4]): 1 µg/mL (≈ 3 µM)
- IC50 (Human alphaherpesvirus 1 [5]): > 100 µg/mL

Structure (SMILES): Nc1ccn(CC[C@@H](CO)OCP(=O)(O)O)c(=O)n1
- IC50 (Vero [1]): > 100 µg/mL
- IC50 [2]: > 100 µg/mL
- IC50 (Human alphaherpesvirus 2 [3]): > 100 µg/mL
- IC50 (Human betaherpesvirus 5 [4]): > 100 µg/mL
- IC50 (Human alphaherpesvirus 1 [5]): > 100 µg/mL

Structure (SMILES): Nc1ncnc2c1ncn2CC[C@@H](CO)OCP(=O)(O)O
- IC50 (Vero [1]): > 100 µg/mL
- IC50 [2]: > 100 µg/mL
- IC50 (Human alphaherpesvirus 2 [3]): > 100 µg/mL
- IC50 (Human betaherpesvirus 5 [4]): > 100 µg/mL
- IC50 (Human alphaherpesvirus 1 [5]): > 100 µg/mL

Structure (SMILES): Nc1nc2c(ncn2COC(CO)CO)c(=O)[nH]1 [GANCICLOVIR]
- IC50 (Vero [6]): > 100 µg/mL
- IC50 (Human alphaherpesvirus 1 [7]): 0.2 µg/mL (≈ 0.784 µM)
- IC50 [8]: > 100 µg/mL
- IC50 (Human betaherpesvirus 5 [9]): 5 µg/mL (≈ 19.6 µM)
- IC50 (Human alphaherpesvirus 2 [10]): 1.6 µg/mL (≈ 6.27 µM)

From ChEMBL document CHEMBL1125064, “Synthesis and antiviral activity of (S)-9-[4-hydroxy-3-(phosphonomethoxy)butyl]guanine” (1990)
